Experimental data: ChEMBL document CHEMBL1126252, “cis-bis(pyridine)platinum(II) organoamides with unexpected growth inhibition properties and antitumor activity” (1992)

Experiments:
[1] = system: HT-29; test: Compound was evaluated in vitro for its inhibitory activity againstHT-29 and BE human colon carcinoma cell line using Coulter counter assay; format: functional, cell-based
Procedure, shortened: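 HT-29 and BE human colon cells were grown 12 h in EMEM with 1% glutamine and 15% fetal calf serum. Drug or solvent was added (final solvent ≤1.0%) for a further 2 days. Cells were released with pronase and Coulter counted. ID50 (μM) was taken from the percentage growth versus dose curve, with vehicle controls.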

[2] = system: L1210; test: Compound was evaluated in vitro for its inhibitory activity against L1210/DDP leukemia cell line using MTT assay; format: functional, cell-based; conditions: Mus musculus
Procedure, shortened: (§1)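 L1210 or L1210/DDP cells were dosed as for counting (48 h continuous, or 2-h pulse then 46 h), with vehicle controls. Growth was read by mitochondrial reduction of tetrazolium (MTT), modified Mosmann method. ID50 (μM) was taken from the percentage growth versus dose curve; single determinations, ranges, or mean ± range of 2–4.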

[3] = system: L1210; test: Compound was evaluated in vitro for its inhibitory activity against L1210/DDP leukemia cell line using Coulter counter assay; format: functional, cell-based; conditions: Mus musculus
Procedure, shortened: (§2)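 Log-phase murine L1210 or cisplatin-resistant L1210/DDP cells, drug in ethanol, ethanol/DMSO or DMF (final solvent ≤1.0%) with vehicle-only controls. Exposure was continuous for 48 h, or 2 h followed by 46 h growth. Cells were counted on a Coulter counter. ID50 (μM) was read from the percentage growth versus dose curve; single determinations, ranges, or mean ± range of 2–4.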

[4] = system: L1210; test: Compound was evaluated in vitro for its inhibitory activity against L1210 leukemia cell line using […]; format: functional, cell-based; conditions: Mus musculus; procedure, shortened: as §1
[5] = system: L1210; test: Compound was evaluated in vitro for its inhibitory activity against L1210 leukemia cell line using Coulter counter assay; format: functional; conditions: Mus musculus; procedure, shortened: as §2
[6] = system: P388/DDP; test: Mean survival time of treated animals compared with those of control animals expressed as percentage T/C was determined against murine leukemia P388/DDP (cisplatin resistant) implanted mouse at the dose of 20 umol/kg; format: functional
Procedure, shortened: (§3)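 Groups of six BDF1 mice were injected ip on day 0 with 10^6 P388, 5 × 10^6 P388/DDP or 10^5 L1210 cells. Pt compounds in 1% Tween-20/saline (1:9) were given ip on days 1, 5 and 9 at five doses spanning a 16-fold range. Controls were untreated or vehicle-only. Mice were observed 30–60 days; %T/C is treated versus control mean survival time.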

[7] = system: P388; test: Mean survival time of treated animals compared with those of control animals expressed as percentage. T/C was determined against murine leukemia P388 implanted mouse at the dose of 20 umol/kg; format: functional; procedure, shortened: as §3
[8] = system: P388; test: Mean survival time of treated animals compared with those of control animals expressed as percentage. T/C was determined against murine leukemia P388 implanted mouse at the dose of 140 umol/kg; format: functional
Procedure, shortened: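 BDF1 mice (six per group) inoculated ip with 10^6 P388 leukemia cells on day 0; Pt compounds given ip on days 1, 5 and 9 in 1% Tween-20/saline (1:9), five doses over a 16-fold range including the maximum tolerated dose. Untreated/vehicle negative controls; 5-fluorouracil (50 mg/kg) positive control. Animals observed 30–60 days; %T/C = mean survival time treated vs control.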

[9] = system: HT-29; test: Compound was evaluated in vitro for its inhibitory activity againstHT-29 and BE human colon carcinoma cell line using MTT assay; format: functional, cell-based
Procedure, shortened: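 HT-29 and BE colon cells were pre-grown 12 h in EMEM with 1% glutamine and 15% FCS, then exposed to drug or vehicle for 2 days. Cells were released with pronase and growth was read by MTT tetrazolium reduction. ID50 (μM) was taken from the percentage growth versus dose curve.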

[10] = system: P388/DDP; test: Mean survival time of treated animals compared with those of control animals expressed as percentage T/C was determined against murine leukemia P388/DDP (cisplatin resistant) implanted mouse at the dose of 113 umol/kg; format: functional; procedure, shortened: as §3
[11] = system: L1210; test: Mean survival time of treated animals compared with those of control animals expressed as percentage T/C was determined against murine leukemia L1210 implanted mouse at the dose of 113 umol/kg; format: functional; procedure, shortened: as §3
[12] = system: P388; test: Mean survival time of treated animals compared with those of control animals was determined against murine leukemia P388 implanted mouse at the dose of 113 umol/kg; format: functional; procedure, shortened: as §3

Compound	ID50 [1]	ID50 [2]	ID50 [3]	ID50 [4]	ID50 [5]	T/C [6]	T/C [7]	IC50 ([5]; read-out: ID50 (the source's name))	T/C [8]	ID50 [9]	T/C [10]	T/C [11]	T/C [12]
CISPLATIN	0.7 µM	20.3 µM	6.7 µM	1.1 µM	0.6 µM	122%	248%						
Fc1cc(F)c(F)c(NCCNc2c(F)c(F)cc(F)c2F)c1F								37 µM	108%				
1-[2-(1-pyridiniumyl)-1,3-di(2,3,5,6-tetrafluorophenyl)tetrahydro-1H-2-imidazolyl]pyridinium (platinumcomplex)	1 µM	1.4 µM	1 µM	1.6 µM	1.2 µM					1.1 µM	115%	172%	206%
